Test results from ChEMBL document CHEMBL1140440, “Simple but highly effective three-dimensional chemical-feature-based pharmacophore model for diketo acid derivatives as hepatitis C virus RNA-dependent RNA polymerase inhibitors” (J Med Chem, 2005).
pIC50: −log10 of the molar value.

Target: RNA-directed RNA polymerase (Hepacivirus hominis, UniProt O39930)
Test: Inhibitory concentration against NS5B HCV polymerase using [alpha-32P]UTP as radioligand (30 degree C for 2 h, at pH 7.5 with Tris-HCl buffer)
In short: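 Recombinant HCV RdRp (1 nM) in 20 mM Tris-HCl pH 7.5, 5 mM MgCl2, 1 mM DTT, 1 mM EDTA, RNase inhibitor, 50 µg/mL actinomycin D, 10 µg/mL RNA template, 0.5 mM ATP/CTP/GTP, [α-32P]UTP, limiting nucleotide 10 µM. 30 °C, 2 h; proteinase K stop, extraction, urea-PAGE, phosphorimaging. IC50s rescaled by a reference inhibitor's measured/literature IC50 ratio.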

Sequence of RNA-directed RNA polymerase (O39930 whole entry): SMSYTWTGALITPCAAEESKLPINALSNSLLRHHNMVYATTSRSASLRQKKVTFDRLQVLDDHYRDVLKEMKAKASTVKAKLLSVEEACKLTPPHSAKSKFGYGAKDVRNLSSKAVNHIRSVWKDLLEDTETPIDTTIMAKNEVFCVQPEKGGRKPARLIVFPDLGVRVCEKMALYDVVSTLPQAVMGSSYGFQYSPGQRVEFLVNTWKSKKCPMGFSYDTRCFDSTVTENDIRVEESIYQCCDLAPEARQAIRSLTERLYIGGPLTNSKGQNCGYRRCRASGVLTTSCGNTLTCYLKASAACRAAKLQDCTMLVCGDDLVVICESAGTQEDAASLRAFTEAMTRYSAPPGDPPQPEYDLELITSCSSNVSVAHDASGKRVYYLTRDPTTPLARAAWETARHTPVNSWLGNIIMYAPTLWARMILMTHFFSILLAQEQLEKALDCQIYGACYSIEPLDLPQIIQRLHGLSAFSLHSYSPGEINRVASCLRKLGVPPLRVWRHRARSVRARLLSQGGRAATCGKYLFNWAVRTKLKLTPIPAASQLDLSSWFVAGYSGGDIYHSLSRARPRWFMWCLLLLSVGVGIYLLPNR

| pIC50 | SMILES |
| --- | --- |
| 4.36 | O=C(O)C(=O)/C=C(\O)c1ccccc1OCc1ccccc1 |
| 4.10 | O=C(O)C(=O)/C=C(\O)c1ccsc1Cc1cccc(F)c1 |
| 4.89 | O=C(O)C(=O)/C=C(\O)c1cccn1Cc1ccc2ccccc2c1 |
| 4.54 | O=C(O)C(=O)/C=C(\O)c1cccn1Cc1ccccc1 |
| 4.55 | O=C(O)C(=O)/C=C(\O)c1cccc(-c2ccccc2)c1 |
| 7.31 | O=C(O)C(=O)/C=C(\O)c1cccc(NS(=O)(=O)c2cc(Cl)c(Cl)cc2Cl)c1 |
| 7.25 | N#Cc1cc(Cl)c(Cl)cc1COc1cccc(/C(O)=C/C(=O)C(=O)O)c1 |
| 4.68 | Cn1cc(/C(O)=C/C(=O)C(=O)O)cc1Cc1cccc(F)c1 |
| 5.00 | O=C(O)C(=O)/C=C(\O)c1sccc1Cc1cccc(F)c1 |
| 4.72 | O=C(O)C(=O)/C=C(\O)c1cccc(Oc2ccccc2)c1 |
| 6.17 | O=C(O)C(=O)/C=C(\O)c1cccc(OCc2cccc3ccccc23)c1 |
| 4.19 | O=C(O)C(=O)/C=C(\O)c1ccc(Cc2ccc(F)cc2)s1 |
| 4.08 | O=C(O)C(=O)/C=C(\O)c1cccc(N2CCCC2)c1 |
| 4.17 | O=C(O)C(=O)/C=C(\O)c1ccc(Cc2ccccc2)s1 |
| 4.89 | N#CCCCCn1cccc1/C(O)=C/C(=O)C(=O)O |
| 4.92 | Cc1cccc(/C(O)=C/C(=O)C(=O)O)c1 |
| 5.12 | COc1cccc(Cn2cccc2/C(O)=C/C(=O)C(=O)O)c1 |
| 4.30 | O=C(O)C(=O)/C=C(\O)c1ccco1 |
| 4.74 | O=C(O)C(=O)/C=C(\O)c1cc(I)cn1Cc1ccc(F)cc1 |
| 7.00 | N#Cc1cccc(Cl)c1COc1cc(O)cc(/C(O)=C/C(=O)C(=O)O)c1 |
| 5.13 | O=C(O)C(=O)/C=C(\O)c1cccn1Cc1c(F)cccc1F |
| 6.96 | N#CCCCOc1ccc(O)cc1/C(O)=C/C(=O)C(=O)O |

| pIC50 | SMILES |
| --- | --- |
| 4.74 | O=C(O)C(=O)/C=C(O)/C=C/c1c[nH]c2ccc(Cl)cc12 |
| 5.12 | O=C(O)C(=O)/C=C(\O)c1ccsc1Sc1cccc(Cl)c1 |
| 4.77 | O=C(O)C(=O)/C=C(\O)c1cccc(NCc2ccccc2)c1 |
| 4.85 | Cc1cc(/C(O)=C/C(=O)C(=O)O)c(C)o1 |
| 4.62 | O=C(O)C(=O)/C=C(\O)c1cccn1Cc1ccccc1Cl |
| 4.52 | O=C(O)C(=O)/C=C(\O)c1cccn1Cc1cccc(F)c1 |
| 5.17 | O=C(O)C(=O)/C=C(\O)C12C[C@H]3C[C@@H](C1)C[C@@H](C2)C3 |
| 4.80 | Cn1cc(C(=O)c2ccc(F)cc2)cc1/C=C/C(O)=C/C(=O)C(=O)O |
| 6.42 | N#CCCCOc1ccccc1/C(O)=C/C(=O)C(=O)O |
| 4.59 | O=C(O)C(=O)/C=C(\O)c1cnc2cc(Cl)ccc2c1O |
| 4.74 | O=C(O)C(=O)/C=C(\O)c1ccsc1Cc1ccc(F)cc1 |
| 4.72 | O=C(O)C(=O)/C=C(\O)c1cccc(NC(=O)C(=O)O)c1 |
| 4.40 | COc1cccc(/C(O)=C/C(=O)C(=O)O)c1 |
| 4.09 | O=C(O)C(=O)/C=C(\O)c1ccc(Cc2cccc(Cl)c2)s1 |
| 6.85 | O=C(O)C(=O)/C=C(\O)c1cccc(NS(=O)(=O)c2cc(Cl)cc(Cl)c2)c1 |
| 5.25 | O=C(O)C(=O)/C=C(\O)c1ccccc1 |
| 4.49 | O=C(O)C(=O)/C=C(\O)c1cccc(Cc2cc(Br)cc(Br)c2)c1 |
| 4.30 | O=C(O)C(=O)/C=C(\O)c1cccc(OCc2cccc(Oc3ccccc3)c2)c1 |
| 4.80 | COc1ccc(Cn2cccc2/C=C/C(O)=C/C(=O)C(=O)O)cc1 |
| 4.24 | Cc1ccc(/C(O)=C/C(=O)C(=O)O)o1 |
| 5.70 | Cc1ccc(/C(O)=C/C(=O)C(=O)O)c(C)c1 |
| 5.08 | O=C(O)C(=O)/C=C(\O)c1ccccc1Cc1ccc(F)cc1 |

| pIC50 | SMILES |
| --- | --- |
| 6.00 | O=C(O)C(=O)/C=C(\O)c1cccc(O)c1 |
| 5.09 | Cc1cc(C)c(/C(O)=C/C(=O)C(=O)O)s1 |
| 4.74 | O=C(O)C(=O)/C=C(O)/C=C/c1cccn1Cc1cccc(F)c1 |
| 5.85 | O=C(O)C(=O)/C=C(\O)c1cc(O)cc(OCc2ccccc2)c1 |
| 4.57 | O=C(O)C(=O)/C=C(\O)c1cc2c(s1)-c1cc(F)ccc1OC2 |
| 5.20 | N#Cc1ccccc1Cn1cccc1/C(O)=C/C(=O)C(=O)O |
| 4.89 | O=C(O)C(=O)/C=C(\O)c1cccn1Cc1ccc(O)cc1 |
| 4.13 | O=C(O)C(=O)/C=C(\O)c1ccc(Cc2cccc(F)c2)s1 |
| 4.30 | O=C(O)C(=O)/C=C(\O)c1cccc(OCc2ccc(-c3ccccc3)cc2)c1 |
| 5.22 | O=C(O)C(=O)/C=C(\O)c1cccc(OCc2cc(-c3ccccc3)on2)c1 |
| 5.40 | O=C(O)C(=O)/C=C(\O)c1ccsc1 |
| 5.34 | N#Cc1cccc(Cn2ccc(/C(O)=C/C(=O)C(=O)O)c2)c1 |
| 4.74 | Cc1ccccc1Cn1cccc1/C=C/C(O)=C/C(=O)C(=O)O |
| 4.39 | O=C(O)C(=O)/C=C(\O)c1ccc(-c2ccc(F)c(Cl)c2)o1 |
| 4.03 | O=C(O)C(=O)/C=C(\O)c1cccn1Cc1ccc(F)cc1 |
| 4.32 | Cc1coc(C)c1/C(O)=C/C(=O)C(=O)O |
| 4.55 | Cc1ccc(Cn2cccc2/C=C/C(O)=C/C(=O)C(=O)O)cc1 |
| 6.02 | O=C(O)C(=O)/C=C(\O)c1cccc(OCc2ccsc2C(=O)O)c1 |
| 5.09 | O=C(O)C(=O)/C=C(\O)c1ccc(N2CCCCC2)s1 |
| 3.78 | Cc1sc(-c2ccccc2)cc1/C(O)=C/C(=O)C(=O)O |
| 5.10 | O=C(O)C(=O)/C=C(\O)c1cccc(OCc2ccccc2)c1 |
| 4.09 | CCCCS(=O)(=O)N1CCCC(Cc2ccc(Cl)cc2)(/C(O)=C/C(=O)C(=O)O)C1 (stereo unspecified) |
